Consider eight compounds from EPA's CvTdb concentration-time database.

Series [1] has as its system Rat. Description: concentration in plasma after dosing. Particulars: 12 h; dosed: alpha-Thujone; 50 mg/kg; oral; Female; Harlan Sprague Dawley.
The test system of series [2] is Rat. The experiment in a line: concentration in plasma after dosing. Particulars: 5 min; dosed: alpha-Thujone; 50 mg/kg; oral; Female; Harlan Sprague Dawley.
The subject of series [3] is Rat. Description: concentration in brain after dosing. As to conditions: 5 min; dosed: alpha-Thujone; 25 mg/kg; oral; Male; Harlan Sprague Dawley.
The subject of series [4] is Rat. Description: concentration in plasma after dosing. As to conditions: 10 min; dosed: alpha-Thujone; 25 mg/kg; oral; Male; Harlan Sprague Dawley.
In series [5] the test system is Rat. Description: concentration in plasma after dosing. As to conditions: 0.5 h; dosed: alpha-Thujone; 25 mg/kg; oral; Female; Harlan Sprague Dawley.
Series [6] deals with Rat. The experiment in a line: concentration in plasma after dosing. As to conditions: dosed: Pyridine, 25 mg/kg, oral, Male, F344.
Series [7] relates to Rat. The experiment in a line: concentration in plasma after dosing. Particulars: 2 h; dosed: Pyridine; 5 mg/kg; oral; Male; F344.
Series [8] deals with Rat. The experiment in a line: concentration in plasma after dosing. As to conditions: 2 h; dosed: Pyridine; 10 mg/kg; iv; Male; F344.
In series [9] the test system is Rat. The experiment in a line: concentration in plasma after dosing. As to conditions: dosed: Methyleugenol, 37 mg/kg, oral, Male, F344/N.
Series [10] has as its system Rat. Description: concentration in plasma after dosing. Particulars: dosed: Methyleugenol, 37 mg/kg, oral, Female, F344/N.
The test system of a further series is human. Description: concentration in blood after dosing; negative times count back from the end of exposure. As to conditions: dosed: trichloroethylene, 100 ppm, inhalation, duration: 6 hr, female. The method, boiled down:
(§1)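 Concentration-versus-time or amount-versus-time points were compiled from published in vivo toxicokinetic studies and from two structured collections. The studies were found by PubMed searching, classifier screening and manual review. Points were mostly digitised from plot screenshots with WebPlotDigitizer, otherwise copied from tables, and kept in the reported units. Dose, route, subject details and medium were curated by hand from each paper, and sampling and analytical methods follow each source and were often unreported.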

Series [11] concerns Rat. The experiment in a line: concentration in plasma after dosing. Particulars: 1.5 h; dosed: Primidone; 130 mg/kg; oral; Female; F344.
Series [12] concerns Rat. Description: concentration in plasma after dosing. As to conditions: 12 h; dosed: Primidone; 130 mg/kg; oral; Female; F344.
The test system of series [13] is Rat. Description: concentration in plasma after dosing. Particulars: 0.25 h; dosed: Primidone; 30 mg/kg; oral; Female; F344.
For series [14], the system named is Rat. The experiment in a line: concentration in plasma after dosing. As to conditions: 4 h; dosed: 2-Hydroxy-4-methoxybenzophenone; 500 mg/kg; oral; Male; F344.
The test system of series [15] is Mouse. The experiment in a line: concentration in plasma after dosing. Particulars: 2 h; dosed: 2-Hydroxy-4-methoxybenzophenone; 50 mg/kg; iv; Male; B6C3F1.
Another series deals with Hamster. Description: concentration in plasma after dosing. As to conditions: dosed: 2,4-Dichlorophenoxyacetic acid, 8.0 mg/kg, iv, Male, Syrian Golden. An outline of the steps:
as §1

The test system of series [16] is Mouse. The experiment in a line: concentration in plasma after dosing. Particulars: dosed: 2,4-Dichlorophenoxyacetic acid, 2.0 mg/kg, oral, Male, B6C3F1.
Series [17] concerns Rat. The experiment in a line: concentration in kidney after dosing. As to conditions: 24 h; dosed: Perfluorohexane-1-sulphonic acid – potassium salt; 16 mg/kg; oral; Female; Harlan Sprague Dawley.
The test system of series [18] is Rat. The experiment in a line: concentration in liver after dosing. Particulars: 48 h; dosed: Perfluorohexane-1-sulphonic acid – potassium salt; 16 mg/kg; oral; Female; Harlan Sprague Dawley.
For series [19], the system named is Rat. Description: concentration in kidney after dosing. Particulars: 96 h; dosed: Perfluorohexane-1-sulphonic acid – potassium salt; 16 mg/kg; oral; Female; Harlan Sprague Dawley.
Series [20] has as its system Rat. The experiment in a line: concentration in liver after dosing. As to conditions: 192 h; dosed: Perfluorohexane-1-sulphonic acid – potassium salt; 16 mg/kg; oral; Female; F344.
Series [21] deals with Rat. Description: concentration in liver after dosing. As to conditions: 192 h; dosed: Perfluorohexane-1-sulphonic acid – potassium salt; 16 mg/kg; oral; Female; Harlan Sprague Dawley.
For series [22], the system named is Rat. Description: concentration in plasma after dosing. As to conditions: dosed: Perfluorohexane-1-sulphonic acid – potassium salt, 4 mg/kg, oral, Male, F344.

In the case of `CC(C)[C@]12CC(=O)[C@H](C)[C@H]1C2` [alpha-Thujone], the concentration in plasma in the series with Rat [1] stood at 28.6 ng/mL; in the series with Rat [2] it was 2120 ng/mL; in the series on Rat [4] it was 243 ng/mL; with Rat [5] it was 305 ng/mL. This compound also had a concentration in brain in the series with Rat [3] of 62.6 ng/g.
Consider `c1ccncc1` [Pyridine], for which the concentration in plasma worked out at 18700 ng/mL in the series on Rat [6] (0.5 h), 16200 ng/mL in the series on Rat [6] (6 h), 2710 ng/mL with Rat [7] and 320 ng/mL in the series with Rat [8].
Regarding `C=CCc1ccc(OC)c(OC)c1` [Methyleugenol], the concentration in plasma was determined as 8.3 ng/mL in the series on Rat [9] (2 min), 11.2 ng/mL in the series with Rat [9] (4 h), 173 ng/mL with Rat [10] (5 min) and 9.95 ng/mL with Rat [10] (4 h).
With `OCC(Cl)(Cl)Cl` [trichloroethanol], the concentration in blood turned out to be 4610 ng/mL in the series on human (0 h); 4180 ng/mL with human (18 h); 8180 ng/mL in the series with human (24 h); 6260 ng/mL in the series with human (42 h); 11800 ng/mL in the series on human (48 h); 6560 ng/mL in the series on human (66 h). The concentration in blood came out at 13100 ng/mL in the series on human (72 h); 5590 ng/mL with human (90 h); 9980 ng/mL in the series with human (96 h); 1570 ng/mL in the series on human (160 h); 212 ng/mL in the series with human (-6 h, during exposure).
In the case of `CCC1(c2ccccc2)C(=O)NCNC1=O` [Primidone], the concentration in plasma was determined as 68100 ng/mL with Rat [11], 3100 ng/mL in the series with Rat [12] and 12300 ng/mL in the series with Rat [13].
In the case of `O=C(c1ccccc1)c1ccc(O)cc1O` [2,4-Dihydroxybenzophenone], the concentration in plasma stood at 124 ng/mL with Rat [14] and 217 ng/mL in the series with Mouse [15].
As to `O=C(O)COc1ccc(Cl)cc1Cl` [2,4-Dichlorophenoxyacetic acid], the concentration in plasma is 13500 ng/mL with Hamster (0.25 h); 7690 ng/mL in the series with Hamster (0.5 h); 6530 ng/mL in the series with Mouse [16] (2.5 min); 7270 ng/mL in the series on Mouse [16] (5 min); 7510 ng/mL in the series on Mouse [16] (10 min); 6770 ng/mL in the series on Mouse [16] (0.25 h). For the same compound, the values for the concentration in plasma in the series on Mouse [16] (0.5 h), in the series with Mouse [16] (2 h) and in the series on Mouse [16] (3 h) were 6600 ng/mL, 2620 ng/mL and 483 ng/mL, respectively.
For `O=S(=O)([O-])C(F)(F)C(F)(F)C(F)(F)C(F)(F)C(F)(F)C(F)(F)F.[K+]` [Perfluorohexane-1-sulphonic acid – potassium salt], the concentration in kidney with Rat [17] stood at 24300 ng/g; with Rat [19] it was 6720 ng/g. In addition, the concentration in liver with Rat [18] was 13300 ng/g; in the series with Rat [20], 38200 ng/g; with Rat [21], 1580 ng/g. Further, the concentration in plasma in the series on Rat [22] (3 h) is 29800 ng/mL; in the series with Rat [22] (192 h) it was 18200 ng/mL; with Rat [22] (1200 h) it was 6240 ng/mL.
